According to ChEMBL document CHEMBL4196167, “Ansamycins with Antiproliferative and Antineuroinflammatory Activity from Moss-Soil-Derived Streptomyces cacaoi subsp. asoensis H2S5” (J Nat Prod, 2018):
Calls of active or inactive are those of the source. The calls are words filed in the database; no cut-off is given here.

Key:
HepG2 [1] = assay: Cytotoxicity against human HepG2 cells after 72 hrs by sulforhodamine B assay; type: functional, cell-based; conditions: HepG2, 72 h
Method in brief: (§1)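 SRB assay. Exponentially growing cells at 2.5 × 10^4 cells/mL attached, then given fresh medium with a range of concentrations for 72 h at 37 °C; four replicate wells; 0.1% DMSO negative control, doxorubicin reference. Fixed in cold 10% TCA 1 h at 4 °C, stained with 0.4% SRB, dye dissolved in 10 mM Tris, A560; viability relative to control; IC50 from dose–response curves.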

BV-2 = assay: Inhibition of LPS-induced nitric oxide production in mouse BV2 cells after 24 hrs by Griess assay; type: functional, cell-based; conditions: BV-2, 24 h
Method in brief: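 BV-2 murine microglia in DMEM with 10% heat-inactivated FBS, seeded at 2 × 10^4/well and grown 24 h. Given compound at five concentrations with 1 μg/mL LPS (E. coli 0111:B4) for 24 h; quercetin reference. Supernatant nitrite measured by Griess reagents I and II at A540 against a sodium nitrite standard curve; IC50 as concentration halving NO.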

PC-3 = assay: Cytotoxicity against human PC3 cells after 72 hrs by sulforhodamine B assay; type: functional, cell-based; conditions: PC-3, 72 h; method in brief: as §1
[2] = Cytotoxicity against LPS-induced mouse BV2 cells assessed as cell viability after 24 hrs by MTT assay; type: cell-based, BV-2; set-up: concentration or dose not given beside the values; conditions: read-out: Activity
Method in brief: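 BV-2 cells seeded at 2 × 10^3 per 100 μL and grown 24 h, then given compound at various concentrations plus LPS for 24 h; DMSO alone as negative control. MTT (5 mg/mL stock, 10 μL) added for 4 h at 37 °C, lysed overnight in SDS/[…]/HCl buffer, absorbance 570 nm.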

HepG2 [3] = assay: Cell cycle arrest in human HepG2 cells assessed as accumulation at S-phase at 1 uM after 24 hrs by propidium iodide staining based flow cytometry (reference value: 25.5%); type: functional
Method in brief: (§2)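 HepG2 cells exposed 24 h to 0.5, 1.0 or 5.0 μM, with DMSO control; washed in cold PBS, fixed in ice-cold 95% ethanol at 4 °C for at least 2 h, then PI-stained 30 min at 37 °C. Cell-cycle phases read by flow cytometry on 10 000 cells per sample; three independent experiments.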

HepG2 [4] = assay: Cell cycle arrest in human HepG2 cells assessed as accumulation at G1-phase at 5 uM after 24 hrs by propidium iodide staining based flow cytometry (reference value: 62.3%); type: functional; method in brief: as §2
HepG2 [5] = assay: Cell cycle arrest in human HepG2 cells assessed as accumulation at G2-phase at 1 uM after 24 hrs by propidium iodide staining based flow cytometry (reference value: 9.61%); type: functional; method in brief: as §2
HepG2 [6] = assay: Induction of apoptosis in human HepG2 cells assessed as necrotic cells at 5 uM after 48 hrs by annexin-V-FITC/propidium iodide staining based flow cytometry (reference value: 1.82%); type: functional
HepG2 [7] = assay: Induction of apoptosis in human HepG2 cells assessed as cell shrinkage at 5 to 10 uM after 48 hrs by Hoechst 33342 staining based fluorescence microscopic analysis; type: functional
Method in brief: (§3)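 1 × 10^6 HepG2 cells on coverslips treated 48 h at 1.0, 5.0 or 10 μM; DMSO control. Fixed 30 min in 4% paraformaldehyde, Hoechst 33342 stained 10 min at room temperature in the dark, PBS-washed, nuclear morphology viewed by fluorescence microscopy.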

HepG2 [8] = assay: Induction of apoptosis in human HepG2 cells assessed as late apoptotic cells at 5 uM after 48 hrs by annexin-V-FITC/propidium iodide staining based flow cytometry (reference value: 0.51%); type: functional
HepG2 [9] = assay: Cell cycle arrest in human HepG2 cells assessed as accumulation at S-phase at 0.5 uM after 24 hrs by propidium iodide staining based flow cytometry (reference value: 25.5%); type: functional; method in brief: as §2
HepG2 [10] = assay: Induction of apoptosis in human HepG2 cells assessed as early apoptotic cells at 1 uM after 48 hrs by annexin-V-FITC/propidium iodide staining based flow cytometry (reference value: 0.33%); type: functional
HepG2 [11] = assay: Induction of apoptosis in human HepG2 cells assessed as early apoptotic cells at 5 uM after 48 hrs by annexin-V-FITC/propidium iodide staining based flow cytometry (reference value: 0.33%); type: functional
HepG2 [12] = assay: Induction of apoptosis in human HepG2 cells assessed as late apoptotic cells at 1 uM after 48 hrs by annexin-V-FITC/propidium iodide staining based flow cytometry (reference value: 0.51%); type: functional
HepG2 [13] = assay: Cell cycle arrest in human HepG2 cells assessed as accumulation at S-phase at 5 uM after 24 hrs by propidium iodide staining based flow cytometry (reference value: 25.5%); type: functional; method in brief: as §2
HepG2 [14] = assay: Cell cycle arrest in human HepG2 cells assessed as accumulation at G2-phase at 0.5 uM after 24 hrs by propidium iodide staining based flow cytometry (reference value: 9.61%); type: functional; method in brief: as §2
HepG2 [15] = assay: Induction of apoptosis in human HepG2 cells assessed as chromatin condensation at 5 to 10 uM after 48 hrs by Hoechst 33342 staining based fluorescence microscopic analysis; type: functional, cell-based; method in brief: as §3
HepG2 [16] = assay: Cell cycle arrest in human HepG2 cells assessed as accumulation at G1-phase at 0.5 uM after 24 hrs by propidium iodide staining based flow cytometry (reference value: 62.3%); type: functional; method in brief: as §2
HepG2 [17] = assay: Induction of apoptosis in human HepG2 cells assessed as necrotic cells at 1 uM after 48 hrs by annexin-V-FITC/propidium iodide staining based flow cytometry (reference value: 1.82%); type: functional
HepG2 [18] = assay: Induction of apoptosis in human HepG2 cells assessed as necrotic cells at 0.5 uM after 48 hrs by annexin-V-FITC/propidium iodide staining based flow cytometry (reference value: 1.82%); type: functional
HepG2 [19] = assay: Cell cycle arrest in human HepG2 cells assessed as accumulation at G2-phase at 5 uM after 24 hrs by propidium iodide staining based flow cytometry (reference value: 9.61%); type: functional; method in brief: as §2
HepG2 [20] = assay: Cell cycle arrest in human HepG2 cells assessed as accumulation at G1-phase at 1 uM after 24 hrs by propidium iodide staining based flow cytometry (reference value: 62.3%); type: functional; method in brief: as §2
HepG2 [21] = assay: Induction of apoptosis in human HepG2 cells assessed as early apoptotic cells at 0.5 uM after 48 hrs by annexin-V-FITC/propidium iodide staining based flow cytometry (reference value: 0.33%); type: functional
HepG2 [22] = assay: Induction of apoptosis in human HepG2 cells assessed as late apoptotic cells at 0.5 uM after 48 hrs by annexin-V-FITC/propidium iodide staining based flow cytometry (reference value: 0.51%); type: functional

Row | Compound | IC50 (HepG2 [1]) [nM] | IC50 (BV-2) [nM] | IC50 (PC-3) [nM] | viability at 24 h [2] [%] | further results
1 | CCCC(=O)N[C@H](C)C(=O)O[C@H]1C/C=C/C=C/C=C/[C@H](OC)CC(=O)Nc2cc(O)cc(c2)CC/C=C(/C)[C@H](O)[C@H]1C | 3000 | 1700 | 4500 | 96 | –
2 | CC.CO[C@H]1/C=C/C=C/C=C/C[C@H](O)[C@H](C)[C@@H](OC(=O)[C@@H](C)NC(=O)CC(C)C)/C(C)=C\CCc2cc(O)cc(c2)NC(=O)C1 | 20500 | 8300 | 11900 | 83.1 | –
3 | CCC(C)C(=O)N[C@H](C)C(=O)O[C@H]1C/C=C/C=C/C=C/[C@H](OC)CC(=O)Nc2cc(O)cc(c2)CC/C=C(/C)[C@H](O)[C@H]1C (some centres undefined) | 500 | 480 | 2600 | 76.3 | –
4 | CO[C@H]1/C=C/C=C/C=C/C[C@H](OC(=O)[C@@H](C)NC(=O)C2CCCCC2)[C@H](C)[C@@H](O)/C(C)=C\CCc2cc(O)cc(c2)NC(=O)C1 [TRIENOMYCIN A] | 200 | 20 | 400 | 95.2 | –
5 | CO[C@H]1/C=C/C=C/C=C/C[C@H](OC(=O)[C@@H](C)NC(=O)CC(C)C)[C@H](C)[C@@H](O)/C(C)=C\CCc2cc(O)cc(c2)NC(=O)C1 | 1000 | 1100 | 4500 | 92.7 | –
6 | CO[C@H]1/C=C/C=C/C=C/C[C@H](OC(=O)[C@@H](C)NC(=O)C2=CCCCC2)[C@H](C)[C@@H](O)/C(C)=C\CCc2cc(O)cc(c2)NC(=O)C1 | 200 | 30 | 700 | 94.3 | –
7 | CO[C@H]1/C=C/C=C/C=C/C[C@H](O)[C@H](C)[C@@H](OC(=O)[C@@H](C)NC(=O)C2CCCCC2)/C(C)=C\CCc2cc(O)cc(c2)NC(=O)C1 | 17600 | 300 | 10200 | 93.1 | –
8 | CO[C@H]1/C=C/C=C/C=C/C[C@H](OC(=O)[C@@H](C)NC(=O)CCCC(C)C)[C@H](C)[C@@H](O)/C(C)=C\CCc2cc(O)cc(c2)NC(=O)C1 | 100 | 90 | 2700 | 83.8 | Activity (HepG2 [3]): 34.5%; Activity (HepG2 [4]): 42.4%; Activity (HepG2 [5]): 12.4%; Activity (HepG2 [6]): 3.66%; Activity (HepG2 [7]): Active; Activity (HepG2 [8]): 5.67%; Activity (HepG2 [9]): 24.7%; Activity (HepG2 [10]): 9.53%; Activity (HepG2 [11]): 17.63%; Activity (HepG2 [12]): 1.66%; Activity (HepG2 [13]): 38.6%; Activity (HepG2 [14]): 14.2%; Activity (HepG2 [15]): Active; Activity (HepG2 [16]): 59.1%; Activity (HepG2 [17]): 2.1%; Activity (HepG2 [18]): 1.98%; Activity (HepG2 [19]): 12.6%; Activity (HepG2 [20]): 37.1%; Activity (HepG2 [21]): 5.11%; Activity (HepG2 [22]): 1.25%
9 | CO[C@H]1/C=C/C=C/C=C/C[C@H](OC(=O)[C@@H](C)NC(=O)CCC(C)C)[C@H](C)[C@@H](O)/C(C)=C\CCc2cc(O)cc(c2)NC(=O)C1 | 200 | 180 | 4200 | 82.5 | –
10 | COc1cccc2c1C(=O)c1c(O)c3c(c(O)c1C2=O)C[C@@](O)(C(=O)CO)C[C@@H]3O[C@H]1C[C@H](N)[C@H](O)[C@H](C)O1 [DOXORUBICIN] | 700 | – | 800 | – | –
11 | O=c1c(O)c(-c2ccc(O)c(O)c2)oc2cc(O)cc(O)c12 [QUERCETIN] | – | 2400 | – | 99.2 | –
12 | CO[C@H]1/C=C/C=C/C=C/C[C@H](OC(=O)[C@@H](C)NC(=O)C(C)C)[C@H](C)[C@@H](O)/C(C)=C\CCc2cc(O)cc(c2)NC(=O)C1 | 400 | 2900 | 4400 | 85.4 | –
